The structures appear in SMILES notation.

The target of assay [1] is T1, ATP-citrate synthase (Rattus norvegicus, UniProt P16638).
T1 sequence (P16638 whole entry): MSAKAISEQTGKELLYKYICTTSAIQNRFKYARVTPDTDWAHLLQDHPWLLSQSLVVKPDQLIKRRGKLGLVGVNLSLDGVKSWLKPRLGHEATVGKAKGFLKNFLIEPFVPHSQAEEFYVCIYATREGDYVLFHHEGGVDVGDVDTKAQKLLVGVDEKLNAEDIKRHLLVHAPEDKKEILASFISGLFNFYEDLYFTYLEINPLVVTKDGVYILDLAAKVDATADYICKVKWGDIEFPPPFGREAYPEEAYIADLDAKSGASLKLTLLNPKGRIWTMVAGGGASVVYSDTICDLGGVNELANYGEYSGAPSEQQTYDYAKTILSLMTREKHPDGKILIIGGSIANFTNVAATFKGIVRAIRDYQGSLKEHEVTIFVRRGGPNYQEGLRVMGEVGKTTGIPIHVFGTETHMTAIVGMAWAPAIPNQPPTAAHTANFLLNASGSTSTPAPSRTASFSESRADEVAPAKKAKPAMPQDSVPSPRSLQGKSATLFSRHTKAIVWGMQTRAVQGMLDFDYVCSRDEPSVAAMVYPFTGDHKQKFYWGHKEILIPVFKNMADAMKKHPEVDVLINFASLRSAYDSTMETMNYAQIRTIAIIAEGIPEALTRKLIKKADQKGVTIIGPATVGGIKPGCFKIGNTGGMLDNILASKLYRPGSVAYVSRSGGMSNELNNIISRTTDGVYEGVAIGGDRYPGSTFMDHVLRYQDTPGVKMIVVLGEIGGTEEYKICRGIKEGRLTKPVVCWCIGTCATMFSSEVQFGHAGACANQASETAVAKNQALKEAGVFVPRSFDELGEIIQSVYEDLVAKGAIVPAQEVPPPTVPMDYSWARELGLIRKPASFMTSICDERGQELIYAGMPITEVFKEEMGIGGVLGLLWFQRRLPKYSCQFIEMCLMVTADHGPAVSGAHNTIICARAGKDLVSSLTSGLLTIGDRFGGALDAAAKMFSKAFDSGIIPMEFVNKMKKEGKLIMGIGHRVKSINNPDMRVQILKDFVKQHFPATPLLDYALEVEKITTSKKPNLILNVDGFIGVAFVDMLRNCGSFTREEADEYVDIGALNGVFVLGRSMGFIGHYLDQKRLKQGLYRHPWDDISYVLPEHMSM
As to the kind of experiment: Irreversible inactivation of rat ATP-Citrate Lyase; nd=not detectable. The gist of the method: (§1)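 Rat liver ATP citrate lyase (purified) incubated with 2 mM inhibitor at 25 °C in Tris-HCl pH 8.0; aliquots withdrawn over 48 h and placed directly into assay cocktail with saturating substrate. Remaining activity read as carbon–carbon cleavage of citrate to detect time-dependent inactivation.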

For assay [2], the target named is T1, ATP-citrate synthase. As to the kind of experiment: Reversible binding potential for rat ATP-Citrate Lyase as carbon-carbon bond cleavage activity in citrate substrate. An outline of the steps:
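Purified rat liver enzyme; carbon–carbon cleavage activity measured at 1.0 mM citrate (equal to Km). Ki derived by fitting rate data to the competitive inhibition equation, which reduces under these conditions to V = Vmax/(2 + [I]/Ki).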

Assay [3] addresses T1, ATP-citrate synthase. As to the kind of experiment: Irreversible inactivation was evaluated against rat ATP-Citrate Lyase; nd= Time dependent inactivation was not detectable above thermal decay rate of 5.0 x10E-3 1/h at 2 mM inhibitor at […]; not detectable. An outline of the steps:
as §1

`O=C(O)CC(S)(CC(=O)O)C(=O)O`: the figures for the Ki result on ATP-citrate synthase [1] and on ATP-citrate synthase [2] were “Not detectable” and 295 µM, respectively.

As for `O=C(O)C[C@]1(C(=O)O)O[C@@H]1C(=O)O`, the Ki result on ATP-citrate synthase [1] was “Not detectable”; at ATP-citrate synthase [2], 400 µM.

On to `O=C(O)/C=C(/CC(=O)O)C(=O)O`, for which the Ki entry on ATP-citrate synthase [1] was “Not detectable”; on ATP-citrate synthase [2], over 1000 µM.

As to `O=C(O)C[C@@](O)(C(=O)O)[C@H](O)C(=O)O`, the figures for the Ki on ATP-citrate synthase [2] and at ATP-citrate synthase [3] were 0.15 µM and “Not detectable”, respectively.

Consider `CSSC(CC(=O)O)(CC(=O)O)C(=O)O`, for which the values for the Ki result at ATP-citrate synthase [1] and at ATP-citrate synthase [2] were “Not detectable” and 480 µM, respectively.

Take `CSS[C@H](C(=O)O)[C@@](O)(CC(=O)O)C(=O)O`: the results for the Ki entry at ATP-citrate synthase [1] and on ATP-citrate synthase [2] were “Not detectable” and 34 µM, respectively.

On to `C=C(CC(=O)O)C(=O)O` [ITACONATE], for which the Ki entry at ATP-citrate synthase [1] was “Not detectable”; on ATP-citrate synthase [2], over 1000 µM.

Consider `O=C(O)C[C@@](O)(C(=O)O)[C@@H](S)C(=O)O`, for which the Ki result was “Not detectable” on ATP-citrate synthase [1] and 150 µM on ATP-citrate synthase [2].

As for `O=C(O)C[C@@](O)(C(=O)O)[C@@H](Cl)C(=O)O`, the Ki entry on ATP-citrate synthase [1] is “Not detectable”; at ATP-citrate synthase [2], 29 µM.

On to `O=C1C[C@@](C(=O)O)([C@@H](Cl)C(=O)O)O1`, for which the Ki entry on ATP-citrate synthase [1] is “Not detectable”; on ATP-citrate synthase [2], 340 µM.

In the case of `O=C(O)/C=C(\CC(=O)O)C(=O)O` [ACONITIC ACID], the Ki result at ATP-citrate synthase [1] was “Not detectable”; on ATP-citrate synthase [2], over 1000 µM.

Take `O=C(O)C[C@@](O)(C(=O)O)[C@H](S)C(=O)O`: the Ki entry is “Not detectable” on ATP-citrate synthase [1] and 58 µM at ATP-citrate synthase [2].

With `O=C(O)C[C@]1(C(=O)O)O[C@H]1C(=O)O`, the Ki result was “Not detectable” at ATP-citrate synthase [1] and 18 µM on ATP-citrate synthase [2].

For the origin of these results see ChEMBL document CHEMBL1128232, “Synthesis of novel thiol-containing citric acid analogues. Kinetic evaluation of these and other potential active-site-directed and mechanism-based inhibitors of ATP citrate lyase” (J Med Chem, 1995).
